Bioassay records from PubChem.
This is one part of a sample in which hits are shown more often than they occur.
KDM4C inh – inhibitors of human demethylase GASC-1 KDM4C. Q9H3R0. GST-KDM4C 2-372, H3K9me3 peptide, LANCE TR-FRET. inhibition, % at 12.5 µM. 96,000 tested, 0.15% active. AID 720574;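 active means mean replicate inhibition above about 25%, with at least 55% of replicates also reaching it, limit read from the data, passing the limit was not always enough; inconclusive means only one of those two conditions met; inactive means neither condition met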
Target sequence (Q9H3R0 2-372 limits assumed): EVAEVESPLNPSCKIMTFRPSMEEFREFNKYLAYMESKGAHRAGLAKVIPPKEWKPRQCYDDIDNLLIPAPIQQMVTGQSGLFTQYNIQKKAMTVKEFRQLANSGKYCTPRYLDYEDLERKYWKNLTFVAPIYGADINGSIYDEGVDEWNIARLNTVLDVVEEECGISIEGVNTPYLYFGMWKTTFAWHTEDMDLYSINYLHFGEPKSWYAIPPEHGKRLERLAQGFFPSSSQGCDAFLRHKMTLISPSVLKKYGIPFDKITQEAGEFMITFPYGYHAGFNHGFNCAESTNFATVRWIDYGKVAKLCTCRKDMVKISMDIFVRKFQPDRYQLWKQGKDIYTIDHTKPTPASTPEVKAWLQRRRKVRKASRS
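System – N-terminal GST-fused human GASC-1 (KDM4C) fragment, residues 2-372 · Input – enzyme final amount 10 nM · Technique – LANCE TR-FRET, Eu antibody, ULight-streptavidin, EDTA, ex 340 nm, em 618/671 nm · Medium – HEPES buffer, pH 7.5, plus ascorbate · Incubation – enzyme reaction 30 min, then detection 60 min, both room temperature · Reagent – H3K9me3 peptide with Fe(II)/2OG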
IDH1 mut inh – IDH1 R132H (human) inhibition; AID 624101; IDH1 R132H reductase, diaphorase/resazurin fluorescence, 60 min; inhibition, % at 10 µM; O75874; 70,000 tested, 0.18% active; in the data active means inhibition above about 34%; inconclusive means no clear call, values can overlap the other calls; inactive means below about 11%;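 further: 0% = DMSO and 100% = no enzyme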
Target sequence (O75874 whole entry R132H): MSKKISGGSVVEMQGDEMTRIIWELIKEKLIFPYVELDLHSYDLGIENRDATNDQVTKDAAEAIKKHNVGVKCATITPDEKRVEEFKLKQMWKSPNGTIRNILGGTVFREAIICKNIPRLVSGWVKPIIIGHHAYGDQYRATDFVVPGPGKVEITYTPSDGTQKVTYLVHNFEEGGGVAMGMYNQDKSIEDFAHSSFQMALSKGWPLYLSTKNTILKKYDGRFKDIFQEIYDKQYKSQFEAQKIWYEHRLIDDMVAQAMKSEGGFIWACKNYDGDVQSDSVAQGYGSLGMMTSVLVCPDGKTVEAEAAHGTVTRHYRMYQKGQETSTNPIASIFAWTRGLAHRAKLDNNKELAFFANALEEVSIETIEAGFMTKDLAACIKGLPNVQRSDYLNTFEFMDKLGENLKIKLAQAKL
T cruzi growth-1 – T. cruzi proliferation inhibition; T. cruzi beta-gal in NIH3T3, GalScreen luminescence, 90 h; inhibition, % at 8.34 µM; 77,000 tested, 5.9% active;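 active means mean inhibition above about 93%, with at least 55% of replicates each passing it, limit read from the data, passing the limit was not always enough; inconclusive means only one of those two conditions holds; inactive means neither condition holds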
T cruzi growth-2 – blocks T. cruzi growth in NIH3T3 host cells. shares compounds with T cruzi growth-1. T. cruzi beta-gal in NIH3T3, GalScreen luminescence, 90 h. inhibition, % at 8.35 µM. 5,600 tested, 72% active. AID 651739;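 active means mean replicate inhibition above about 95% and at least 55% of replicates individually reaching it, limit read from the data; inconclusive means only one of the two criteria is met; inactive means neither criterion is met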
T cruzi growth-3 – inhibitors of T. cruzi proliferation | shares compounds with T cruzi growth-1 | T. cruzi beta-gal in NIH3T3, GalScreen luminescence, 90 h | inhibition, % at 2.09 µM | 5,600 tested, 21% active | AID 651740;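 active means mean inhibition above about 95%, with at least 55% of replicates also reaching it, limit read from the data; inconclusive means meets just one of the two conditions; inactive means meets neither condition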;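 further: plate controls were neutral control median for no effect and positive control median for full effect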
3T3 cytotox – NIH/3T3 (mouse) viability loss; AID 651742; NIH/3T3 viability, CellTiter-Glo ATP luminescence, 90 h; shares compounds with T cruzi growth-1; 5,600 tested, 14% active; cytotoxicity (signal decrease), % at 8.35 µM;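 active means mean signal decrease across replicates above about 35% based on untreated-well scatter, with enough replicates individually passing, limit read from the data; inconclusive means no rule stated though some were filed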;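 further: 0% = median of neutral control wells and 100% = median of positive control wells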
3T3 cytotox 2 – NIH/3T3 (mouse) viability loss. shares compounds with T cruzi growth-1. NIH/3T3 viability, CellTiter-Glo ATP luminescence, 90 h. inhibition, % at 24.9 µM. 5,600 tested, 56% active;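 active means mean loss of cell viability signal at or above a set limit, and enough replicates individually reaching it; inconclusive means meets only the mean limit or only the replicate share; inactive means meets neither condition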;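 further: 0% = median of neutral control wells and 100% = median of positive control wells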
* marks the source's active call; other numbers are inactive results; ? = inconclusive; / = no result given.

SMILES | KDM4C inh | IDH1 mut inh | T cruzi growth-1 | T cruzi growth-2 | T cruzi growth-3 | 3T3 cytotox | 3T3 cytotox 2
C[C@@H]1CCCCO[C@H](CN(C)S(=O)(=O)c2ccc(F)cc2)[C@H](C)CN([C@H](C)CO)C(=O)c2cc(NS(=O)(=O)c3ccccc3)ccc2O1 | -2 | / | 104* | 114* | 79 | 18 | 7
C[C@@H]1CN([C@@H](C)CO)S(=O)(=O)c2ccc(/C=C/c3ccccc3)cc2O[C@H]1CN(C)C(=O)Nc1ccc(F)cc1 | 0 | 0 | 131* | 99* | 96* | 39* | 61*
O=C(CC1(O)C(=O)N(Cc2cccc3ccccc23)c2ccccc21)c1ccccn1 (stereo not given) | / | 0 | / | / | / | / | /
COC(=O)CCCCCCC(=O)N/N=C/c1cc(Br)cs1 | / | -1 | / | / | / | / | /
C[C@@H]1CCCCO[C@@H](CN(C)C(=O)NC2CCCCC2)[C@@H](C)CN([C@H](C)CO)C(=O)c2cc(NC(=O)Nc3ccc(C(F)(F)F)cc3)ccc2O1 | 3 | 0 | 84 | / | / | / | /
NC(=O)c1c(NC(=O)C2CC(=O)N(c3ccccc3)C2)sc2c1CCCC2 (stereo not given) | / | 0 | / | / | / | / | /
COc1cc(C(=O)OC[C@@]2(O)CO[C@H](OC3C(CO)OC(OC(C)/C=C/C4(O)C(C)CC(O)CC4(C)C)C(O)C3O)[C@@H]2O)cc(OC)c1O (stereo not given in full) | / | -1 | / | / | / | / | /
COCC(=O)N1[C@H](C#N)[C@H](c2ccc(C#CCC3CCCC3)cc2)[C@H]1CO | -3 | / | 88 | / | / | / | /
Cc1ccc(S(=O)(=O)N(C)CC(=O)Nc2cccc(I)c2)cc1 | / | 0 | / | / | / | / | /
Cc1nnc(SCC(=O)Nc2cccc([N+](=O)[O-])c2)s1 | / | 0 | / | / | / | / | /
COc1cc(C)c(C(=O)Oc2cc(C)c(C(=O)Oc3cc(C)c(C(=O)NC(C)C(=O)O)c(O)c3)c(O[C@@H]3O[C@H](CO)[C@@H](O)[C@H](O)[C@H]3OC(C)=O)c2)c(O)c1 (stereo not given in full) | / | 0 | / | / | / | / | /
C[C@@H]1CCCCO[C@@H](CN(C)S(=O)(=O)c2ccc(Cl)cc2)[C@H](C)CN([C@H](C)CO)C(=O)c2cc(NC(=O)C3CCCCC3)ccc2O1 | 0 | / | 108* | 111* | 113* | -6 | -9
O=C(CSc1nnc(-c2cccs2)n1-c1ccccc1)Nc1ccccc1Cl | / | 0 | / | / | / | / | /
Cc1ccccc1S(=O)(=O)N1CC[C@@H]2[C@H](CO)Nc3ccc(-c4cccc(F)c4)cc3[C@@H]21 | 0 | / | 105* | ? | 109* | 27 | 104*
C[C@@H]1CCCCO[C@H](CN(C)C(=O)Nc2ccc(C(F)(F)F)cc2)[C@H](C)CN([C@@H](C)CO)C(=O)c2cc(N(C)C)ccc2O1 | -2 | 0 | 85 | / | / | / | /
OC[C@@H]1[C@@H](c2ccc(-c3cccc(F)c3)cc2)[C@@H]2CN(CCC(F)(F)F)CCCCN12 | -1 | / | 94 | / | / | / | /
CN1CCN(C(=S)SCC(=O)Nc2nc(=O)c3ccccc3s2)CC1 | / | -1 | / | / | / | / | /
COc1cc(C2NC(=S)NC(C)=C2C(=O)Nc2ccccc2Cl)ccc1OCC#N (stereo not given) | / | 0 | / | / | / | / | /
N#Cc1cccc(-c2ccc([C@@H]3[C@@H](CO)N4CCCCN(C(=O)Nc5ccc(F)cc5)C[C@H]34)cc2)c1 | 1 | / | 93 | / | / | / | /
COc1ccc(NC(=O)Nc2ccc3c(c2)[C@H]2C[C@H](CC(=O)NCc4ccc5c(c4)OCO5)O[C@@H](CO)[C@H]2O3)cc1 | -1 | 0 | 37 | / | / | / | /
Cc1ccc(S(=O)(=O)N2CC[C@@H]3[C@H]2c2cc(C#Cc4ccccc4F)ccc2N[C@@H]3CO)cc1 | 1 | / | ? | 113* | 110* | 24 | ?
C[C@H](CO)N1C[C@H](C)[C@H](CN(C)C(=O)Cc2ccccc2)OCCCC[C@H](C)Oc2ccc(NC(=O)Nc3ccc(F)cc3)cc2C1=O | -1 | -1 | 40 | / | / | / | /
C[C@H](CO)N1C[C@H](C)[C@@H](CN(C)Cc2ccc3c(c2)OCO3)Oc2ccc(NC(=O)C3CCCCC3)cc2CC1=O | 2 | 1 | 100* | 103* | 70 | 5 | 28*
CC(=O)N1CCCCN2[C@H](CO)[C@H](c3ccc(-c4ccccc4)cc3)[C@H]2C1 | 1 | / | 61 | / | / | / | /
C[C@H]1CN([C@@H](C)CO)S(=O)(=O)c2ccc(C#Cc3ccc(F)cc3)cc2O[C@@H]1CN(C)C(=O)NC1CCCC1 | -1 | / | 117* | 101* | 74 | -15 | 107*
SMILES | KDM4C inh | IDH1 mut inh | T cruzi growth-1 | T cruzi growth-2 | T cruzi growth-3 | 3T3 cytotox | 3T3 cytotox 2
C[C@@H]1CN([C@@H](C)CO)C(=O)c2cc(NS(=O)(=O)c3ccc(F)cc3)ccc2O[C@@H](C)CCCCO[C@H]1CN(C)C(=O)Nc1cccc2ccccc12 | 5 | 7 | 100* | 108* | 33 | -21 | -16
C[C@H](CO)N1C[C@H](C)[C@H](CN(C)Cc2ccc(Oc3ccccc3)cc2)Oc2ccc(NC(=O)c3ccncc3)cc2CC1=O | -1 | -1 | 102* | 102* | 52 | 26 | 103*
O=C(Nc1ccc2c(c1)OCCO2)C1CCCN(S(=O)(=O)c2ccc(F)cc2)C1 (stereo not given) | / | 0 | / | / | / | / | /
OC(CNCc1ccccc1)Cn1c2ccccc2c2ccccc21 (stereo not given) | / | 0 | / | / | / | / | /
Cc1ccc(-n2c3c(cc(C(=O)NCCCN4CCOCC4)c2=O)C(=O)CCC3)cc1 | / | 0 | / | / | / | / | /
C[C@@H]1CN([C@H](C)CO)S(=O)(=O)c2ccc(-c3ccncc3)cc2O[C@H]1CN(C)Cc1ccncc1 | 2 | / | 100 | / | / | / | /
C[C@@H]1CN([C@H](C)CO)S(=O)(=O)c2ccc(C#C[C@@H](C)O)cc2O[C@@H]1CN(C)Cc1ccncc1 | 1 | 26 | 75 | / | / | / | /
Nc1nc(SCC(=O)c2ccc(-c3ccccc3)cc2)n[nH]1 | / | 0 | / | / | / | / | /
CCOC(=O)c1c(NC(=O)Cn2cnc3sc(C)c(C)c3c2=O)sc(C)c1C | / | 0 | / | / | / | / | /
COc1ccc(-c2ccc([C@H]3[C@H]4CN(C(=O)NC(C)C)CCCCN4[C@H]3CO)cc2)cc1 | 0 | / | 37 | / | / | / | /
C[C@H](CO)N1C[C@H](C)[C@H](CN(C)Cc2cncnc2)Oc2cc(/C=C/c3ccccc3)ccc2S1(=O)=O | -5 | 0 | 75 | / | / | / | /
C[C@H]1CCCCO[C@H](CN(C)S(=O)(=O)c2ccc(Cl)cc2)[C@@H](C)CN([C@@H](C)CO)C(=O)c2cc(NS(=O)(=O)c3ccc(F)cc3)ccc2O1 | 2 | 1 | 103* | ? | 110* | -25 | -7
C[C@@H]1CN([C@@H](C)CO)C(=O)c2cccc(NC(=O)c3ccncc3)c2O[C@H]1CN(C)Cc1ccc(-c2ccccc2)cc1 | 3 | / | 105* | 83 | 82 | 31 | 55*
C[C@@H]1CCCCO[C@@H](CN(C)C(=O)Cc2ccccc2)[C@H](C)CN([C@@H](C)CO)C(=O)c2cc(NS(=O)(=O)c3ccc(Cl)cc3)ccc2O1 | 0 | / | 100* | 106* | 74 | 3 | 47
O=C(C[C@H]1CC[C@H]2[C@@H](COC[C@H](O)CN2S(=O)(=O)c2ccc(Cl)cc2)O1)N[C@H]1CCN(Cc2ccccc2)C1 | 1 | / | 92 | / | / | / | /
CCCNC(=O)N(C)C[C@H]1Oc2cc(C#CCN(C)C)ccc2S(=O)(=O)N([C@@H](C)CO)C[C@@H]1C | 4 | -1 | ? | 88 | 36 | -24 | -20
COc1ccc(NC(=O)Nc2ccc3c(c2)C(=O)N([C@@H](C)CO)C[C@@H](C)[C@@H](CN(C)S(=O)(=O)c2ccccc2)OCCCC[C@@H](C)O3)cc1 | 1 | / | 74 | / | / | / | /
Cc1noc(C)c1S(=O)(=O)N(C)C[C@H]1OCCCC[C@@H](C)Oc2ccc(NS(=O)(=O)c3ccc(F)cc3)cc2C(=O)N([C@@H](C)CO)C[C@H]1C | 1 | / | 97* | 103* | 81 | -16 | 8
Cn1cnc(S(=O)(=O)N2CC[C@H]3[C@H](CO)Nc4ccc(-c5ccc(F)cc5)cc4[C@H]32)c1 | -2 | / | 56 | / | / | / | /
